Shown are actives, neighbours in structure and some others; about 3.5% of the full set was active somewhere.
RGS4 block – RGS4 inhibitors, primary screen, cell-based, HEK293 M3R inducible RGS4, calcium flux; Regulator of G-protein signaling 4 (Homo sapiens), P49798; Fluo-4 calcium flux; active compounds read high; triggered by carbachol at its EC20; B-score at 10 µM; 310,000 tested, 0.45% active; AID 463165, 2010;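 active means B-score, a plate-corrected calcium signal, over three deviations above library mean, with baseline fluorescence within five deviations of library mean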;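 further: RGS4 expression induced by doxycycline in cells with stable M3 receptor; B-score is computed from the integrated fluorescence ratio over baseline after carbachol; higher B-score means a larger calcium signal and so more RGS4 inhibition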
Target sequence (P49798 whole entry, looked up): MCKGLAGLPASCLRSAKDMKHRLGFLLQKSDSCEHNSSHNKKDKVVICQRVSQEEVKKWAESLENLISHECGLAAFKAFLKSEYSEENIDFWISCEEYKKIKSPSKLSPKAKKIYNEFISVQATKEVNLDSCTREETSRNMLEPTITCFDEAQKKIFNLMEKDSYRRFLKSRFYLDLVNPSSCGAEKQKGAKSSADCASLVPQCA
MrgX1 antag – antagonists of human MrgX1 receptor, primary screen, HEK293 cells, Fluo-4 calcium flux | Mas-related G-protein coupled receptor member X1 (Homo sapiens), Q96LB2 | 310,000 tested, 1.3% active | B-score at 10 µM | BAM8-22 antagonism; active compounds read low;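 active means calcium-response B-score plate-corrected more than 3 library SD below zero, starting fluorescence within 5 deviations, no agonist response on first addition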;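 further: peak minus trough fluorescence over baseline after final BAM8-22 challenge near maximal dose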
Target sequence (Q96LB2 whole entry, looked up): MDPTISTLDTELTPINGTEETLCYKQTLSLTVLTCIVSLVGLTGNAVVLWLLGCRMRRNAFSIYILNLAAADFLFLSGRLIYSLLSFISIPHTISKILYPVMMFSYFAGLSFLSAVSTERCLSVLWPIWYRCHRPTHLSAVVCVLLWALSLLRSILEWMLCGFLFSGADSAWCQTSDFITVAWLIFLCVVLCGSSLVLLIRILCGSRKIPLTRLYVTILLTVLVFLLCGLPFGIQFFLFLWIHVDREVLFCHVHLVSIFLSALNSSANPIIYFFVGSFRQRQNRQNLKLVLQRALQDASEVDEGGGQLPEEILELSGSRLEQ
RGS4 pot – RGS4 potentiators or activators, primary screen, cell-based, HEK293 M3R inducible RGS4, calcium flux; carbachol calcium flux Fluo4; active compounds read low; B-score at 10 µM; 310,000 tested, 0.92% active;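 active means B-score of the integrated calcium signal more than 4 SD below the library mean, with starting fluorescence not abnormally high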;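 further: negative B-score means reduced calcium response which marks RGS4 activation or potentiation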
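System – HEK293 FlpIn-TREx cells, stable M3R, doxycycline-inducible RGS4 · Reagent – ECmax carbachol challenge · Times – compound preincubation 20 min at room temperature before agonist · Technique – Fluo4 fluorescence kinetic imaging of calcium · Measure – B score of integrated Fluo4 ratio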
MrgX1 allo act – positive allosteric modulators of MrgX1, primary screen, HEK293 cells, Fluo-4 calcium flux. B-score at 10 µM. FDSS; active compounds read high. 310,000 tested, 0.63% active;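 active means plate-corrected calcium response at least 3 library SD above typical, normal starting fluorescence, not activating the receptor alone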;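 further: compound read alongside a low EC10 to EC30 dose of BAM8-22 agonist; peak minus trough fluorescence over baseline measured at the second addition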
MrgX1 ag – agonists of human MrgX1 receptor, primary screen, HEK293 cells, Fluo-4 calcium flux; Mas-related G-protein coupled receptor member X1 (Homo sapiens), Q96LB2; Fluo-4 calcium fluorescence, agonist mode; active compounds read high; B-score at 10 µM; 310,000 tested, 0.44% active; AID 588627, 2011;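 active means calcium response B-score plate-corrected fluorescence ratio at least 3 library SD, with starting fluorescence B-score inside 5 SD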
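Material: HEK293 cells stably expressing human MrgX1 receptor | Quantity: 15,000 cells per well | Times: Cells plated overnight, dye loaded 0.5 h 37 °C, 0.5 h room temperature | Measured by: Kinetic Fluo-4 NW fluorescence of intracellular calcium | Control set: Positive and negative controls per plate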
MrgX1 ant reconf – MrgX1 receptor antagonists, duplicate retest, confirmation, HEK293 cells, Fluo-4 calcium flux. shares compounds with MrgX1 antag. BAM8-22 calcium flux; active compounds read low. remaining BAM8-22 calcium response % of control (active compounds read low), % at 10 µM. 2,300 tested, 19% active;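 active means remaining agonist calcium response no higher than 100% minus 3 SD of agonist-only control wells, with starting fluorescence near control levels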;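 further: agonist BAM8-22 given at a near maximal EC90 to ECmax level; peak minus minimum fluorescence divided by baseline after agonist addition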
HEK293 Ca flux – nonspecific calcium signal in parental HEK293, confirmation, counter-screen for MrgX1 antagonist project, parental HEK293 cells, Fluo-4 calcium flux; shares compounds with MrgX1 antag; Fluo-4 calcium fluorescence, FDSS; fluorescence ratio F(max-min)/F0 at 10 µM; 4,000 tested, 2% active; AID 624111, 2012;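 active means duplicate-averaged calcium fluorescence ratio at least three times the standard deviation of buffer wells, a nonspecific response in parental cells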
HEK293 Ca counter – calcium response in parental HEK293 cells, primary screen, counter-screen for MrgX1 allosteric activator project, cell-based, Fluo-4 calcium flux, duplicate; shares compounds with MrgX1 antag; Fluo-4 fluorescence ratio; active compounds read high; fluorescence ratio F(max-min)/F0 at 10 µM; 4,000 tested, 0.4% active; AID 624114, 2012;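 active means calcium fluorescence ratio, averaged over duplicates, at least 3 SD of the buffer-well ratio, meaning a nonspecific response in receptor-free cells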;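 further: untransfected parental HEK293 lacking MrgX1 used as counterscreen for MrgX1 allosteric activators; fluorescence change taken during the second addition on a kinetic imager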
HEK293 Ca cntr2 – calcium response in parental HEK293 cells, primary screen, counter-screen for MrgX1 agonist project, cell-based, Fluo-4 calcium flux, duplicate, agonist mode; Fluo-4 calcium fluorescence (FDSS); active compounds read high; fluorescence ratio F(max-min)/F0 at 10 µM; shares compounds with MrgX1 antag; 4,000 tested, 8.7% active;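 active means calcium fluorescence ratio at least three times the spread of buffer wells, meaning a non-specific response in parental cells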
Active calls of the source: *; i = inactive; nt = no result shown.

SMILES	RGS4 block	MrgX1 antag	RGS4 pot	MrgX1 allo act	MrgX1 ag	MrgX1 ant reconf	HEK293 Ca flux	HEK293 Ca counter	HEK293 Ca cntr2
NC(N)=N/N=C/c1ccccc1	i	i	i	i	i	nt	nt	nt	nt
C=CCOc1ccc(C(=O)O)cc1Cl	i	i	i	i	i	nt	nt	nt	nt
CCOc1ccc(CN2CCC(C(=O)N3CCN(c4ccccc4F)CC3)CC2)cc1OC	i	i	i	i	i	nt	nt	nt	nt
CN(Cc1ccccc1)C(=O)COC(=O)COc1ccc(C#N)cc1	i	i	i	i	i	nt	nt	nt	nt
CCCCc1n[nH]c(=S)n1Cc1ccc(Cl)cc1	i	-5.7*	i	i	i	i	i	i	i
COc1ccc(Cn2c3ccc(OC)cc3c3nc4ccccc4nc32)cc1	i	i	i	i	i	nt	nt	nt	nt
CCOc1cc(/C=C(\C#N)C(=O)Nc2cccc(C(=O)O)c2)cc(Br)c1OC(=O)c1ccc(OC)cc1	i	-10*	-8.1*	i	i	i	i	i	50*
Cc1cccc(NC(=O)CSc2nc3nc(C)cc(C)n3n2)c1	i	i	i	i	i	nt	nt	nt	nt
COc1cccc(OCc2cc(C(=O)NCc3cnc4ccccn34)no2)c1	i	i	i	i	i	nt	nt	nt	nt
O=C(NCCc1ccccc1)c1ccc(-c2ccccc2Cl)o1	i	-4.6*	i	i	i	i	i	i	i
COC(=O)c1ccc(CN2C(=O)NC(Cc3c[nH]c4ccccc34)C2=O)cc1 (stereo not drawn)	i	i	i	i	i	nt	nt	nt	nt
COc1ccc2c(c1)C(SCC(=O)NCCc1ccc(Cl)cc1)CC(C)(C)O2 (stereo not drawn)	i	i	i	i	i	nt	nt	nt	nt
COc1cc(C)c(NC(=S)Nc2ccc(Cl)c(Cl)c2)cc1OC	i	-5.3*	i	i	i	66%*	i	i	i
O=C(CSCc1nc2ccccc2[nH]1)Nc1ccc2ccccc2c1	i	-4.9*	i	i	i	i	i	i	i
COc1ccc2oc3ccccc3c(=O)c2c1	i	i	i	i	i	nt	nt	nt	nt
CCc1nnc(NC(=O)c2nc(S(=O)(=O)Cc3ccc(C)cc3)ncc2Cl)s1	i	-7.2*	i	i	i	73%*	i	i	i
CC1(C)C(=O)CC[C@@]2(C)[C@H]1CC[C@@]1(C)CC3=C(CC[C@@H]12)[C@@]1(C)CCC(=O)C(C)(C)[C@@H]1CC3	nt	i	nt	i	i	nt	nt	nt	nt
CC1(C)CC(=O)C=C(Nc2ccc(Cl)c(Br)c2)C1	i	i	i	i	i	nt	nt	nt	nt
O=C(NCCCN1CCOCC1)c1cc2ccccc2cc1O	i	-4.7*	i	i	i	i	i	i	i
CC1(C)CC(NC(=O)C2CCC(=O)N(Cc3ccccc3F)C2)CC(C)(C)C1 (stereo not drawn)	i	nt	i	nt	nt	nt	nt	nt	nt
CC(C)CCOc1cccc(OCC(=O)Nc2ccncc2)c1	i	i	i	i	i	nt	nt	nt	nt
CCOC(=O)c1sc(=NC(=O)CCS(=O)(=O)c2ccccc2)n(C)c1C	i	-5.7*	i	i	i	i	i	i	i
CC(=O)c1cc(C#N)c(N2CCOCC2)nc1C	i	-4.6*	i	i	i	i	i	i	i
Cc1ccc(NC(=O)C2CCN(S(=O)(=O)c3ccc4c(c3)NC(=O)C(C)S4)CC2)cc1Cl (stereo not drawn)	i	-4.6*	i	i	i	86%*	i	i	i
N#CC1=C(SCC(=O)NCc2ccccc2)NC(=O)CC1c1ccco1 (stereo not drawn)	i	i	i	i	i	nt	nt	nt	nt
SMILES	RGS4 block	MrgX1 antag	RGS4 pot	MrgX1 allo act	MrgX1 ag	MrgX1 ant reconf	HEK293 Ca flux	HEK293 Ca counter	HEK293 Ca cntr2
CCc1ccc(S(=O)(=O)/N=C2\C=C(Nc3ccc(C(=O)O)cc3)C(=O)c3ccccc32)cc1	i	-7.7*	i	i	i	85%*	i	i	i
CC1=CC(C)(C)N(C(=O)CNC2CCCC2)c2cc(C)ccc21	i	i	i	i	i	nt	nt	nt	nt
CC(C)OCCCN(C)C1CCN(S(=O)(=O)c2csc(C(N)=O)c2)CC1	i	i	i	i	i	nt	nt	nt	nt
C=C(C)CSc1nc2c(c(=O)[nH]c(=O)n2C)n1Cc1ccccc1	i	-4.8*	i	i	i	83%*	i	i	i
Oc1ccc(-c2nccc(-c3ccccn3)n2)cc1	i	i	i	i	i	nt	nt	nt	nt
N#CC1=C(N)OC2=C(C(=O)CCC2)C12CCC1(CC2)OCCO1	i	i	i	i	i	nt	nt	nt	nt
O=C(CNC(=O)C1CCCCC1)NC1CCCCC1	i	-4.7*	i	i	i	i	i	i	i
O=C(N/N=C\c1ccc[nH]1)C1COc2ccccc2O1 (stereo not drawn)	i	i	i	i	i	nt	nt	nt	nt
CCOC(=O)CCc1c(C)nc2cc(-c3ccc(Cl)cc3)[nH]n2c1=O	i	-6*	i	i	i	i	i	i	i
